ChEMBL document CHEMBL1122234, “Oxidation of uric acid. 4. Synthesis, structure, and diabetogenic action of 5-imino-2,4,6(1H,3H,5H)-pyrimidinetrione salts and their alloxan-like covalent adducts” (1983)
Activity calls are given as the source filed them. No cut-off for these calls is given here.

Legend:
[1] = system: Rattus norvegicus; assay: Diabetogenic activity in Lewis strain of albino rats after iv administration; assay type: functional
How it was run: (§1)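 Male Lewis rats (200-230 g), 24 per dose level, fasted 12 h, then dosed by tail-vein iv injection, or ip as a saline suspension when poorly soluble. A rat counted as diabetic if glucosuria (>1%) appeared within 24 h and persisted 5 days. Blood sugar and islet histology were also observed. The dose making 50% of animals diabetic (ED50, mmol/kg) was estimated graphically.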

[2] = Relative potency compared to that of Alloxan in albino rats.; assay type: functional
[3] = Relative potency compared to that of streptozotocin in albino rats.; assay type: functional
[4] = system: Rattus norvegicus; assay: Diabetogenic activity in Lewis strain of albino rats after ip administration; assay type: functional; how it was run: as §1
[5] = system: Rattus norvegicus; assay: Diabetogenic activity in Lewis strain of albino rats after iv administration; Inactive nondiabetogenic at the dose 2 g/kg ip; inactive; assay type: functional, organism-based; how it was run: as §1
[6] = Relative potency compared to that of Alloxan in albino rats; Inactive nondiabetogenic at the dose 2 g/kg ip; inactive; assay type: functional
[7] = Relative potency compared to that of streptozotocin in albino rats; Inactive nondiabetogenic at the dose 2 g/kg ip; inactive; assay type: functional
[8] = Rattus norvegicus, iv, read-out: ED50

`Br.NC1(O)C(=O)NC(=O)NC1=O` showed an ED50 [1, 8] of 150 µmol/kg, a Relative potency [2] of 2.1 and a Relative potency [3] of 1.

`Cl.N=C1C(=O)NC(=O)NC1=O` showed an ED50 [1] of 140 µmol/kg, a Relative potency [2] of 2.2 and a Relative potency [3] of 1.1.

In the case of `Br.N=C1C(=O)NC(=O)NC1=O`, the ED50 [1, 8] is reported as 160 µmol/kg, the Relative potency [2] is reported as 1.9 and the Relative potency [3] is reported as 0.9.

Compound `O=C1NC(=O)C2(O)NC(=O)NC2(O)N1` (configuration not stated) has an ED50 [4] of 1060 µmol/kg and a Relative potency [2] of 1.1.

With `CN(N=O)C(=O)N[C@@H](C=O)[C@@H](O)[C@H](O)[C@H](O)CO` [STREPTOZOCIN] the ED50 [1, 8] was 150 µmol/kg, the Relative potency [2] was 2.1 and the Relative potency [3] was 1.

For `NC(=O)NC1(O)C(=O)NC(=O)NC1=O`, the ED50 [1, 8] was 150 µmol/kg, the Relative potency [2] was 2.1 and the Relative potency [3] was 1.

With `O=C1NC(=O)C(O)(O)C(=O)N1` the ED50 [1, 8] was 310 µmol/kg, the ED50 [4] was 1120 µmol/kg and the Relative potency [2] was 1. The Relative potency [3] was 0.5.

In the case of `NC(=O)NC1(N)C(=O)NC(=O)NC1=O`, the ED50 [5] is reported as “inactive”, the Relative potency [6] is reported as “inactive” and the Relative potency [7] is reported as “inactive”.

For `Cl.NC1(O)C(=O)NC(=O)NC1=O`, the ED50 [1] was 140 µmol/kg, the Relative potency [2] was 2.2 and the Relative potency [3] was 1.1.
